NPY-Y1 PAM-ag = potentiates or activates human NPY-Y1 receptor; 220,000 tested, 0.37% active; NPY-Y1 expressing cells, potentiator/agonist activation; activation, % at 3.6 µM; P25929; in the data active means activation above about 33%, passing the limit was not always enough;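 further: cells stimulated with NPY at EC10 then isoproterenol at EC100; 0% = low agonist plus stimulus and 100% = saturating agonist plus stimulus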
Target sequence (P25929 whole entry, looked up): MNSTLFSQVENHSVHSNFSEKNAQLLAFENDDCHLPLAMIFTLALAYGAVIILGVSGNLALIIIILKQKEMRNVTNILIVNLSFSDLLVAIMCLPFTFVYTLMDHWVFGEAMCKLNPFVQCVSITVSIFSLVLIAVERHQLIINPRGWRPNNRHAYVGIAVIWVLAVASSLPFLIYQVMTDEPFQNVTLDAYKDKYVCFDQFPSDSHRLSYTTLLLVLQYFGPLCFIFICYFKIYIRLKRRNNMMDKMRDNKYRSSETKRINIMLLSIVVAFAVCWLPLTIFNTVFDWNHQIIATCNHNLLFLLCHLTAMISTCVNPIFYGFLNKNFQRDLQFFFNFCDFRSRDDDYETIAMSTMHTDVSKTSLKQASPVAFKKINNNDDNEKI
RAM inhibit = yeast RAM network inhibition; AID 868; 190,000 tested, 1.8% active; S. cerevisiae dse1pr::URA3 reporter, 5-FOA growth OD615, 2 d; analog-sensitive cbk1-as2 kinase mutant strain; inhibition, % at 50 µM;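 active means inhibition above a set limit, 3 SD over mean compound inhibition, cut at about 8.4% in these data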;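 further: 0% = DMSO-only wells with no growth and 100% = 10 µM 1-NA-PP1 full growth; inhibition rescues growth on 5-FOA so higher OD means more RAM inhibition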
NPY Y2 blocker = NPY-Y2 (human) receptor antagonism; P49146; NPY-Y2 expressing cells, antagonist mode; inhibition, % at 2.7 µM; 140,000 tested, 0.99% active;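 further: 0% = vehicle with agonist challenge and 100% = reference antagonist with challenge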
Target sequence (P49146 whole entry, looked up): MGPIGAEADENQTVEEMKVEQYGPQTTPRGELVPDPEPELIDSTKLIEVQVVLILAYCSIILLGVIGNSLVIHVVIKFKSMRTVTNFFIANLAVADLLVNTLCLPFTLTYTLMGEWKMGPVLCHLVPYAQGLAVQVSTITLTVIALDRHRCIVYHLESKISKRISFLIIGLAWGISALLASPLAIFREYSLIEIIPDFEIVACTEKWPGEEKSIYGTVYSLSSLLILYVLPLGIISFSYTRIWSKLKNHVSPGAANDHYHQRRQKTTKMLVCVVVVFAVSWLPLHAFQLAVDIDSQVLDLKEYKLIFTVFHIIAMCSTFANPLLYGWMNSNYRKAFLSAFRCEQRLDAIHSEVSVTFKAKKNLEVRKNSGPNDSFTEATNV
INS promoter inh = TRM-6 insulin promoter activity inhibition. 130,000 tested, 0.9% active. inhibition, % at 2 µM. TRM-6 cells, insulin promoter-eGFP reporter, imaging; reporter expression induced with tamoxifen;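 active means inhibition above the mean plus 3 SD, with well images judged a real hit on visual review, cut at about 60% in these data, passing the limit was not always enough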
NPY2 pot ag = potentiators or agonists of human neuropeptide Y receptor Y2. 220,000 tested, 0.45% active. activation, % at 3.6 µM. P49146. cells expressing NPY-Y2, potentiator/agonist read-out; in the data active means activation above about 27%;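 further: cells stimulated with NPY near EC25 plus isoproterenol at EC100; 0% = vehicle plus submaximal agonist and 100% = vehicle plus saturating agonist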
NPY Y1 blocker = antagonists of human neuropeptide Y receptor Y1 | P25929 | HEK293-CNG Y1 cells, membrane potential fluorescence; NPY at EC95, then isoproterenol | inhibition, % at 3.6 µM | 200,000 tested, 1% active;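 active means inhibition above the campaign mean inhibition of all tested compounds plus 3 SD, cut at about 20% in these data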;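 further: 0% = DMSO wells given NPY plus isoproterenol and 100% = isoproterenol alone without NPY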
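Test system – HEK293 Y1/CNG channel cell line · Also added – NPY agonist 25 nM, then isoproterenol 1 µM plus Ro 20-1724 25 µM · Compound dosing – one concentration, 3.6 µM, in 0.4% DMSO · Schedule – compound incubation 1 h at room temperature, readout 45 min post-stimulation · Technique – fluorescence, membrane potential probe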
NPY-Y1 ant conf = human NPY-Y1 antagonism, confirmation; 1,200 tested, 21% active; AID 1254; shares compounds with NPY Y1 blocker; inhibition, % at 3.6 µM; HEK293-CNG NPY-Y1, membrane potential fluorescence, cAMP; NPY challenge against isoproterenol-raised cAMP; in the data active means inhibition above about 20%;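 further: 0% = vehicle with agonist plus stimulus and 100% = stimulus alone without agonist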
NPY-Y2 antag ct = counter-screen for NPY-Y1 antagonists: human NPY-Y2 antagonism. 1,200 tested, 28% active. HEK293 NPY-Y2 CNG membrane potential fluorescence; cells given NPY, then isoproterenol. shares compounds with NPY Y1 blocker. inhibition, % at 3.6 µM;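 further: 0% = DMSO with agonist challenge and 100% = reference antagonist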
* hit, by the source's call. Hits are enriched below; roughly 3.8% of the tested compounds scored in any of these assays. Unless noted, no stated cut-off is given here; in the data, active means inhibition above about 17%; inactive means the rest.

`Cc1cccc(NC(=O)NNC(=O)c2cc3ccccc3cc2O)c1C` gave NPY-Y1 PAM-ag -20.9, RAM inhibit 1.4, NPY2 pot ag -5.0, NPY Y1 blocker 24.0*, NPY-Y1 ant conf 15.1 and NPY-Y2 antag ct 13.4.
Cc1ccccc1NC(NC(=O)OCCn1c([N+](=O)[O-])cnc1C)C(Cl)(Cl)Cl (stereo not given) was read as NPY-Y1 PAM-ag -1.2, RAM inhibit 3.9, NPY Y2 blocker 3.4, NPY2 pot ag -10.1 and NPY Y1 blocker -5.5.
`CN1CCc2nc(NC(=O)COc3ccc(C#N)cc3)sc2C1` gave NPY-Y1 PAM-ag -1.2, RAM inhibit 3.5, INS promoter inh 21.4, NPY2 pot ag -9.7 and NPY Y1 blocker 4.6.
For O=C(NC(=S)Nc1ccc(CN2CCCCC2)cc1)c1cccc(OCc2ccccc2)c1 the results were NPY-Y1 PAM-ag -52.6, RAM inhibit -2.2, NPY2 pot ag -56.8, NPY Y1 blocker 41.6*, NPY-Y1 ant conf 42.3* and NPY-Y2 antag ct 52.6*.
Cc1cc(C)c(C(=O)Cn2nc(C)c([N+](=O)[O-])c2C)cc1C was read as NPY-Y1 PAM-ag 27.2, RAM inhibit 4.8, INS promoter inh -16.7, NPY2 pot ag 2.9 and NPY Y1 blocker 8.2.
Cc1ccc(/C=N/NC(=O)c2ccccc2OCc2ccc(F)cc2)o1 was read as NPY-Y1 PAM-ag -107.4, RAM inhibit -0.3, NPY Y2 blocker 14.6, INS promoter inh -14.3, NPY2 pot ag -75.3, NPY Y1 blocker 22.2*, NPY-Y1 ant conf 14.6 and NPY-Y2 antag ct 15.5.
Oc1ccc(Cl)cc1C=Nc1ccccc1Br was read as NPY-Y1 PAM-ag 8.1, RAM inhibit 0.4, NPY Y2 blocker -0.5, NPY2 pot ag -2.1 and NPY Y1 blocker 0.3.
O=C(O)c1cc([N+](=O)[O-])ccc1NCCO was read as NPY-Y1 PAM-ag -7.4, RAM inhibit 4.9, NPY Y2 blocker 0.9, INS promoter inh 0.0, NPY2 pot ag -2.4 and NPY Y1 blocker 8.4.
COc1cc(OC)c(NC(C)C(=O)N2CCCC2)cc1Cl (stereo not given) was read as NPY-Y1 PAM-ag -3.7, RAM inhibit 1.1, NPY2 pot ag 5.4 and NPY Y1 blocker -0.2.
`CCOc1cc(-c2noc(N)c2C(=O)OC)cc(OCC)c1OCC` gave NPY-Y1 PAM-ag -30.2, RAM inhibit -0.5, NPY Y2 blocker 7.5, INS promoter inh 0.0, NPY2 pot ag -7.0, NPY Y1 blocker 22.2*, NPY-Y1 ant conf 6.3 and NPY-Y2 antag ct 3.9.
Screening Cn1c2ccccc2c2cnn(CC(=O)N3CCCCC3)c(=O)c21 returned NPY-Y1 PAM-ag 6.8 and NPY2 pot ag 0.6.
N#Cc1ccccc1Cn1cc(/C=C/[N+](=O)[O-])c2ccccc21 was read as NPY-Y1 PAM-ag -10.4, RAM inhibit 5.9, NPY Y2 blocker 2.3, INS promoter inh -24.1, NPY2 pot ag 1.3 and NPY Y1 blocker 4.4.
For N#C/C(=C(/O)c1ccco1)c1nc2ccccc2s1 the results were NPY-Y1 PAM-ag 19.5, RAM inhibit 6.3, NPY Y2 blocker -1.7, NPY2 pot ag 18.8 and NPY Y1 blocker -7.8.
CC(C)c1ccc(-n2c(-c3ccccc3)c[n+]3c2CCc2ccccc2-3)cc1 was read as NPY-Y1 PAM-ag -75.2, RAM inhibit 6.6, INS promoter inh -75.0, NPY2 pot ag -21.3, NPY Y1 blocker 115.5*, NPY-Y1 ant conf 112.0* and NPY-Y2 antag ct 76.7*.
`Cc1ccc(S(=O)(=O)N(C)C)cc1NC(=O)COC(=O)CCC(=O)c1ccc(F)cc1` gave NPY-Y1 PAM-ag 16.2, RAM inhibit 0.1, NPY Y2 blocker 1.2, NPY2 pot ag 0.8 and NPY Y1 blocker 2.1.
C=CCSc1nnc(-c2cc3c(s2)-c2ccccc2CC3)o1 was read as NPY-Y1 PAM-ag -38.0, RAM inhibit 1.7, NPY Y2 blocker 6.6, INS promoter inh 26.7, NPY2 pot ag -28.3, NPY Y1 blocker 20.6*, NPY-Y1 ant conf 8.5 and NPY-Y2 antag ct 5.3.
COc1ccc(C[C@H]2CN3C(=NC[C@@H]3Cc3ccccc3)N2CCNC(=O)CCC2CCCCC2)cc1 was read as NPY-Y1 PAM-ag -15.2, RAM inhibit 0.9, NPY2 pot ag -41.6, NPY Y1 blocker 33.4*, NPY-Y1 ant conf 35.0* and NPY-Y2 antag ct 35.7*.
O=C1CCC(C(=O)OCC(=O)C23CC4CC(CC(C4)C2)C3)N1 (stereo not given) was read as NPY-Y1 PAM-ag 22.1, RAM inhibit 2.6, NPY Y2 blocker -0.5, INS promoter inh 35.0, NPY2 pot ag -1.7, NPY Y1 blocker 23.4*, NPY-Y1 ant conf -2.2 and NPY-Y2 antag ct 0.6.
For Cc1cc(C(=O)N2CCc3c([nH]c4ccccc34)C2c2cccc(Cl)c2)nn1C (stereo not given) the results were NPY-Y1 PAM-ag -17.9, RAM inhibit 2.8, INS promoter inh 0.0, NPY2 pot ag -18.8, NPY Y1 blocker 36.3*, NPY-Y1 ant conf 19.5 and NPY-Y2 antag ct 61.5*.
`CCCSc1nc(-n2ncc(C#N)c2N)c2c3c(sc2n1)CCC(C)C3` (stereo not given) gave NPY-Y1 PAM-ag -54.5, RAM inhibit 3.1, NPY Y2 blocker 12.2, INS promoter inh 10.0, NPY2 pot ag -27.7, NPY Y1 blocker 21.1*, NPY-Y1 ant conf 6.1 and NPY-Y2 antag ct 10.6.
`CCN(CC)S(=O)(=O)c1ccc(Oc2ccc(S(=O)(=O)N(CC)CC)cc2)cc1` gave NPY-Y1 PAM-ag -20.4, RAM inhibit 6.8, NPY Y2 blocker 3.6, INS promoter inh 51.9, NPY2 pot ag -2.8, NPY Y1 blocker 31.8*, NPY-Y1 ant conf 20.6* and NPY-Y2 antag ct 13.2.
Screening Cc1nc(C)c(C(=O)NNC(=O)Nc2ccc(Cl)cc2)s1 returned NPY-Y1 PAM-ag 26.8 and NPY2 pot ag 11.3.
`COc1ccc2nc(C)c(C(=O)NN)cc2c1` gave NPY-Y1 PAM-ag -10.7, RAM inhibit 1.0, NPY Y2 blocker 2.9, INS promoter inh 8.3, NPY2 pot ag -13.0 and NPY Y1 blocker 0.6.
CN(C)CCCOc1ccc(C(C)(C)c2ccccc2)cc1 was read as NPY-Y1 PAM-ag -48.8, RAM inhibit -1.4, NPY Y2 blocker 12.9, INS promoter inh -43.3, NPY2 pot ag -33.7, NPY Y1 blocker 22.8*, NPY-Y1 ant conf 14.3 and NPY-Y2 antag ct 22.5*.
CCCN1Cc2cccc(C(=O)N3CCN(c4ccc(OC)cc4)CC3)c2C1=O was read as NPY-Y1 PAM-ag 5.6, RAM inhibit 1.0, INS promoter inh -66.7, NPY2 pot ag -3.8 and NPY Y1 blocker -4.4.
For Cc1cccc(N(C(=O)CCC(=O)Nc2nccs2)C(C(=O)NC(C)(C)C)c2ccc(O)cc2)c1 (stereo not given) the results were NPY-Y1 PAM-ag -1.2, RAM inhibit 1.9, NPY2 pot ag 0.2 and NPY Y1 blocker 1.6.

Source: PubChem
